In data set [1] the test system is Trypanosoma cruzi. The data set is described as follows: Antitrypanosomal activity against bloodstream forms of Trypanosoma cruzi infected in C3H/He mouse assessed as increase in mean survival time at 100 mg/kg, po bid administered through gavage starting 3 days post challenge for 5 successive days relative to control. The note with it: for survival at 100 mg/kg: Trypanosoma cruzi, po, 72 h. In kind it is functional. A digest of the protocol:
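Male C3H/He mice infected ip with 2×10^3 bloodstream T. cruzi (Brazilian strain). Compound micronized to 0.5-2.0 μ and suspended in 0.9% NaCl, 1.0% Na carboxymethylcellulose, 0.5% Tween 80, 0.05% antifoam B; given at 100 mg/kg (0.01 ml/2 g) by gavage twice daily for 5 days from day 3 post-infection; groups of 7. Value is percent IMST over untreated controls; Student's t test.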

Data set [2] relates to Trypanosoma cruzi. Put plainly: Antitrypanosomal activity against bloodstream forms of Trypanosoma cruzi by in vitro assay. The format is functional. The note with it: for MIC: Trypanosoma cruzi. The essentials: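 Serial dilution in liquid culture in Warren's medium. Read-outs are the minimum inhibitory concentration (MIC) and the minimum lethal concentration (MLC), both in μg/ml.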

Data set [3] deals with Mus musculus. The data set is described as follows: Toxicity in C3H/He mouse infected with bloodstream forms of Trypanosoma cruzi assessed as weight loss at 100 mg/kg, po bid administered through gavage starting 3 days post challenge for 5 successive days. The format is organism-based. The arrangement: dose 100 mg/kg, route oral. The note with it: in vivo, 72 h. The essentials:
(§1)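 Male C3H/He mice were infected ip with 2×10^3 bloodstream forms of a Brazilian T. cruzi strain. Compounds were micronized to 0.5-2.0 μ and suspended in 0.9% NaCl, 1.0% Na-CMC, 0.5% Tween 80 and 0.05% antifoam B, dosed at 0.01 ml/2 g body weight. Groups of seven got 100 mg/kg by gavage twice daily for 5 days, starting day 3 postinfection, with untreated controls.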

Data set [4] concerns Trypanosoma cruzi. The data set is described as follows: Antitrypanosomal activity against bloodstream forms of Trypanosoma cruzi infected in C3H/He mouse assessed as parasitologic cures at 100 mg/kg, po bid administered through gavage starting 3 days post challenge for 5 successive days relative to control. The format is functional, organism-based. The arrangement: dose 100 mg/kg. A digest of the protocol: as §1

Data set [5] relates to Trypanosoma cruzi. The data set is described as follows: Antitrypanosomal activity against bloodstream forms of Trypanosoma cruzi infected in C3H/He mouse assessed as parasitologic cures at 200 mg/kg, po administered 4 times a day through gavage starting 3 days post challenge for 5 successive days relative to control. The format is functional, organism-based. The arrangement: dose 200 mg/kg. A digest of the protocol: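 Male C3H/He mice were infected ip with 2×10^3 bloodstream T. cruzi forms (Brazilian strain). Compound was given orally at 200 mg/kg four times daily for 5 days, then followed for parasitemia, survival and body weight.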

For data set [6], the system named is Mus musculus. The data set is described as follows: Toxicity in C3H/He mouse infected with bloodstream forms of Trypanosoma cruzi assessed as weight loss at 200 mg/kg, po qid administered 4 times a day through gavage starting 3 days post challenge for 5 successive days. To be noted: in vivo, 72 h.
Data set [7] has as its system Trypanosoma cruzi. Put plainly: Antitrypanosomal activity against bloodstream forms of Trypanosoma cruzi infected in C3H/He mouse assessed as increase in mean survival time at 100 mg/kg, ip bid starting 3 days post challenge for 5 successive days relative to control. The format is functional. To be noted: 72 h, route intraperitoneal. The essentials: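 Infection: ip inoculation of 2×10^3 bloodstream forms of a Brazilian T. cruzi strain into male C3H/He mice. Compound given by intraperitoneal route, 100 mg/kg twice daily. Value is percent increase in mean survival time beyond untreated controls, taken from mortality records; significance by Student's t test.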

Molecules are shown by their SMILES. In brackets after ≈: the same amount, converted by molar mass. Activity calls are given as the source filed them. The rule behind the calls is not given here. Bounds are passed on as bounds.

`O=[N+]([O-])c1ccc(/C=N/Nc2cc(Cl)nc3ccnn23)o1`: the survival at 100 mg/kg in data set [1] amounted to 36.3%. In addition, in data set [2], the MLC worked out at 1 µg/mL (≈ 3.26 µM) and the MIC (as a rule, the lowest concentration that inhibits growth of the organism) was under 1 µg/mL. The Activity result in data set [3] is given as “Non-toxic”.

On to `Cc1cc(N/N=C/c2ccc([N+](=O)[O-])o2)n2ncc(S(=O)(=O)O)c2n1`, for which, in data set [1], the survival at 100 mg/kg turned out to be 9%. Further, in data set [2], the MLC came to 100 µg/mL (≈ 273 µM) and the MIC is over 10 µg/mL. In data set [3], the Activity entry is “Non-toxic”.

`O=[N+]([O-])c1ccc(/C=N/Nc2cc(Cl)nc3nccn23)o1`: the survival at 100 mg/kg in data set [1] was 4.4%. In data set [2], this compound displayed an MLC of 100 µg/mL (≈ 326 µM) and an MIC of 10 µg/mL (≈ 32.6 µM).

For `Cc1nc(N/N=C/c2ccc([N+](=O)[O-])o2)n2nc(-c3ccccc3)cc2n1`, the survival at 100 mg/kg in data set [1] was 24.9%. In data set [2], this compound displayed an MLC of 3.2 µg/mL (≈ 8.81 µM) and an MIC of 1 µg/mL (≈ 2.75 µM).

Take `O=[N+]([O-])c1ccc(/C=N/Nc2cc(Cl)nc3c(Cl)cnn23)o1`: in data set [1], the survival at 100 mg/kg stood at 14.6%. Also, in data set [2], the MLC is 10 µg/mL (≈ 29.3 µM) and it took 10 µg/mL (≈ 29.3 µM) to inhibit growth (MIC). Also, the Activity result in data set [3] was “Non-toxic”.

Take `Cc1cc(N/N=C/c2ccc([N+](=O)[O-])o2)n2nccc2n1`: the survival at 100 mg/kg in data set [1] is 63.4%. Also, in data set [2], the MLC is 10 µg/mL (≈ 34.9 µM). The compound also had an MIC in data set [2] of 10 µg/mL (≈ 34.9 µM). Also, the outcome in data set [4] and in data set [5] was inactive. The figures for the Activity result in data set [3] and in data set [6] were “Non-toxic” and “Toxic”, respectively.

Consider `Cc1cc(N/N=C/c2ccc([N+](=O)[O-])o2)n2ncc(Br)c2n1`, for which the survival at 100 mg/kg in data set [1] came to 21.9%. In data set [2], this compound gave an MLC of over 100 µg/mL and an MIC of 100 µg/mL (≈ 274 µM). The Activity entry in data set [3] is “Non-toxic”.

For `CCOC(=O)c1cnn2c(N/N=C/c3ccc([N+](=O)[O-])o3)cc(C)nc12`, in data set [1], the survival at 100 mg/kg is 1.3%. In data set [2], this compound returned an MLC of 10 µg/mL (≈ 27.9 µM) and an MIC of 10 µg/mL (≈ 27.9 µM). In data set [3], the Activity entry was “Non-toxic”.

In data set [2], `Cc1cc(N/N=C/c2ccc([N+](=O)[O-])o2)n2ncc(-c3ccccc3)c2n1` yielded an MLC of 1 µg/mL (≈ 2.76 µM) and an MIC of under 1 µg/mL. Also, the Activity entry in data set [3] was “Non-toxic”.

In data set [2], `Cc1cc(N/N=C/c2ccc([N+](=O)[O-])o2)n2ccnc2n1` returned an MLC of over 100 µg/mL and an MIC of over 100 µg/mL.

In the case of `Cc1cc(N/N=C/c2ccc([N+](=O)[O-])o2)n2ncc(S(=O)(=O)[O-])c2n1.[Na+]`, the Survival in data set [1] is listed as 8.5%. In data set [2], the MLC was over 100 µg/mL and the MIC is over 100 µg/mL. In data set [3], the Activity result is given as “Non-toxic”.

On to `O=[N+]([O-])c1ccc(/C=N/Nc2ccnc3ccnn23)o1`, for which, in data set [1], the survival at 100 mg/kg is under 1%. In data set [2], this compound returned an MLC of 10 µg/mL (≈ 36.7 µM) and an MIC of 10 µg/mL (≈ 36.7 µM). Also, the Activity entry in data set [3] is “Non-toxic”.

In the case of `Cc1cc(N/N=C/c2ccc([N+](=O)[O-])o2)n2ncnc2n1`, the survival at 100 mg/kg in data set [1] came out at 4.3%. For the same compound, in data set [2], the MLC is over 100 µg/mL and the MIC was over 100 µg/mL.

As for `Cc1cc(N/N=C/c2ccc([N+](=O)[O-])o2)n2ncc(-c3ccc(Cl)cc3)c2n1`, the survival at 100 mg/kg in data set [7] amounted to 20.5%. In data set [2], this compound returned an MLC of 3.2 µg/mL (≈ 8.06 µM) and an MIC of 1 µg/mL (≈ 2.52 µM). In addition, the Activity entry in data set [3] was “Non-toxic”.

Source of the values: ChEMBL document CHEMBL3272042, “Novel heterocyclic nitrofurfural hydrazones. In vivo antirypanosomal activity” (J Med Chem, 1976).
